Measurements from ChEMBL document CHEMBL4257594 (J Med Chem, 2018).
Calls of active or inactive are those of the source. The rule behind the calls is not given here.

Experiments:
HUVEC [1] = experiment: Anti-angiogenic activity against HUVEC after 24 hrs by scintillation counting based [3H]-thymidine incorporation assay; format: functional, cell-based; conditions: Homo sapiens
Outline: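 HUVEC seeded at 2000 cells/well and left to settle overnight, then drug added in triplicate for 24 h. Mean ± SD of three independent experiments run in triplicate.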

CYP3A4 = CYP3A4 (Homo sapiens, UniProt P08684); experiment: (§1) Inhibition of human liver microsome CYP3A4 at 1 uM expressed in baculosomes using fluorogenic-DBOMF as substrate preincubated for 10 mins followed by substrate addition and measured after 60 mins by fluorescence based assay; format: ADME, microsomes; conditions: recombinant CYP3A4 expressed in baculosomes, probe DBOMF (fluorogenic)
Sequence of CYP3A4 (P08684 whole entry): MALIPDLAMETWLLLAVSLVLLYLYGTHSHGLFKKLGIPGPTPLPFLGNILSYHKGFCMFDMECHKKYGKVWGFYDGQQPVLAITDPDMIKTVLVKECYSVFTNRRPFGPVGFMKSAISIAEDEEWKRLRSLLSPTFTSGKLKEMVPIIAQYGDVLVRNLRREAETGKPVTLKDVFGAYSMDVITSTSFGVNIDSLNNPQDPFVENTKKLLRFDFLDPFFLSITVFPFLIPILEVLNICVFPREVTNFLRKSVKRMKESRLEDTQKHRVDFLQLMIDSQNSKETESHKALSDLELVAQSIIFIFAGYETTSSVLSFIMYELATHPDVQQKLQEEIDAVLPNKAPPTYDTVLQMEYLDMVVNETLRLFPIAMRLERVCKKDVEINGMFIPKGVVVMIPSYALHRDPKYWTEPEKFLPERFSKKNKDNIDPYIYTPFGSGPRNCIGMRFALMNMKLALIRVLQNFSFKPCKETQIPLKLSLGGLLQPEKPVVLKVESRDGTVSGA
Outline: (§2)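 CYP3A4 baculosomes preincubated with drug at 1 µM for 10 min at 37 °C before Vivid green substrate added. Fluorescence (ex/em 485/520) read 60 min after substrate addition. Percent inhibition set against 10 μM ketoconazole as the 100% control; mean ± SD of three independent experiments run in triplicate.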

[2] = biological target: T1, NPC intracellular cholesterol transporter 1 (Homo sapiens) (UniProt O15118); experiment: Binding affinity to NPC1 in HUVEC assessed as increase in cholesterol accumulation in late endosome/lysosome at 0.2 uM after 14 hrs by filipin staining-based confocal microscopy; format: cell-based
T1 sequence (whole entry): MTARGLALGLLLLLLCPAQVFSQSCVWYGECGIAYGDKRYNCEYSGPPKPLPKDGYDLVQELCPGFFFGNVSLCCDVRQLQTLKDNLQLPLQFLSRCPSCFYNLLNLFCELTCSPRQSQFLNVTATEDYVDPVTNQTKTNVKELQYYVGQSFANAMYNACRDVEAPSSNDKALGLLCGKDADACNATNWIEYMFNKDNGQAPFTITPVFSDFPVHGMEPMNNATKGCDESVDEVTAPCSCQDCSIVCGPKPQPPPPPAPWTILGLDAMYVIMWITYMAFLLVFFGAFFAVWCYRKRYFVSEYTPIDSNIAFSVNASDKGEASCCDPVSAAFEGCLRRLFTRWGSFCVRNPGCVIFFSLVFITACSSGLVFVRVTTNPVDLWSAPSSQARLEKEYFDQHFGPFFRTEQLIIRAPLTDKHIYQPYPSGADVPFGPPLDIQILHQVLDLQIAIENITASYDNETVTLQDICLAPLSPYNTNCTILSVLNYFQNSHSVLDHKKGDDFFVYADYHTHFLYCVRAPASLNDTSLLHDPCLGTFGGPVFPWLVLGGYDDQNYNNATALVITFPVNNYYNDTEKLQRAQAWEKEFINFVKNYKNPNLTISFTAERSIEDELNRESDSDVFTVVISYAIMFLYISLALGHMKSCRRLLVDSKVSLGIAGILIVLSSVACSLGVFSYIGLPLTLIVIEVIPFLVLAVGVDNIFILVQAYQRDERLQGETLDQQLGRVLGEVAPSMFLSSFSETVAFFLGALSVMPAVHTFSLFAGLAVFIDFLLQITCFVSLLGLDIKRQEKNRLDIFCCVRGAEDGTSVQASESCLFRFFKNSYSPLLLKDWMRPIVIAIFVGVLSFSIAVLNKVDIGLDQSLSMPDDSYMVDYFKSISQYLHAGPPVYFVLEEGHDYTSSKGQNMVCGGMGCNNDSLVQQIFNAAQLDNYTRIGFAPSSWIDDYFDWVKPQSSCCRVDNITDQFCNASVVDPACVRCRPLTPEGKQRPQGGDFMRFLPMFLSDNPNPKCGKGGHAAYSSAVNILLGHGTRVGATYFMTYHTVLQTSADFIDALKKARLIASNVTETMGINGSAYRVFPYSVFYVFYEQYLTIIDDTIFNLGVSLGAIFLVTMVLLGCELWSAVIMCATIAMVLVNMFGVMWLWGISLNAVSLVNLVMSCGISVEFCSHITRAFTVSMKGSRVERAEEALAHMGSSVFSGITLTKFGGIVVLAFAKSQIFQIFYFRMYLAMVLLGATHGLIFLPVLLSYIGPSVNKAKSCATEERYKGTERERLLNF
Outline: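 Methods give HUVEC (2,000) on chamber slides, settled overnight, then 0.1 µM drug or DMSO for 14 h; legend gives 0.2 μM for 24 h. Cells fixed in 4% paraformaldehyde for 15 min, then stained with 50 µg/ml filipin for 1 h in the dark. Imaged by confocal microscopy at 360/460 nm.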

HUVEC [3] = experiment: Antiangiogenic activity in HUVEC assessed as inhibition of tube formation at 5 uM after 24 hrs by matrigel assay relative to control; format: functional; conditions: Homo sapiens
Outline: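 HUVEC (70,000 per well) plated on Matrigel-coated wells in medium containing drug or DMSO. After 24 h, stained with 2 μM calcein AM for 15 min, medium replaced, and tube networks imaged by fluorescence microscopy. Total tube length quantified from the images and compared with DMSO.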

[4] = biological target: Non-selective voltage-gated ion channel VDAC1 (Homo sapiens) (UniProt P21796); experiment: Binding affinity to VDAC1 (unknown origin) at 10 uM using itraconazole as probe by photoaffinity probe competitor assay
Sequence of Non-selective voltage-gated ion channel VDAC1 (Homo sapiens) (P21796 whole entry): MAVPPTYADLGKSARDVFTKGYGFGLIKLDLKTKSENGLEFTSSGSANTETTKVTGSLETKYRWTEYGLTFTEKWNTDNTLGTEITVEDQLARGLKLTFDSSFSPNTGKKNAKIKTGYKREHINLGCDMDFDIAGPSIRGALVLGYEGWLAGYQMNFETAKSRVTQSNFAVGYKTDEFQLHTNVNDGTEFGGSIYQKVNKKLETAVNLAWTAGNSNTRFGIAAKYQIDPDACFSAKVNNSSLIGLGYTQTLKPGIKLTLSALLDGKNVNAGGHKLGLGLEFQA

Cytochrome P450 3A4 = Cytochrome P450 3A4 (Homo sapiens, UniProt P08684); experiment: as §1; format: ADME, microsomes; conditions: microsomes, 1 h, 1 µM; outline: as §2
Sequence of Cytochrome P450 3A4 (P08684 whole entry): as the sequence (P08684 whole entry) above

inhibition at 1 h, 1 µM (CYP3A4)	Activity [2]	Activity [4]	inhibition (INH) (Cytochrome P450 3A4)	SMILES	IC50 (HUVEC [1])	inhibition at 5 µM (HUVEC [3])
7%				CCC(C)n1ncn(-c2ccc(N3CCN(c4ccc(OC[C@@H]5CO[C@@](Cn6nnnc6C)(c6ccc(Cl)cc6Cl)O5)cc4)CC3)cc2)c1=O (stereo partly specified)	101 nM	
			Not Active	CCC(C)n1ncn(-c2ccc(N3CCN(c4ccc(OC[C@@H]5CO[C@@](CC)(c6ccc(Cl)cc6Cl)O5)cc4)CC3)cc2)c1=O (stereo partly specified)	353 nM	
			Not Active	CCC(C)n1ncn(-c2ccc(N3CCN(c4ccc(OC[C@@H]5CO[C@@](CC6CCCC6)(c6ccc(Cl)cc6Cl)O5)cc4)CC3)cc2)c1=O (stereo partly specified)	512 nM	
30%				CCC(C)n1ncn(-c2ccc(N3CCN(c4ccc(OC[C@@H]5CO[C@@](Cn6cnc(C)n6)(c6ccc(Cl)cc6Cl)O5)cc4)CC3)cc2)c1=O (stereo partly specified)	272 nM	
91%				CCC(C)n1ncn(-c2ccc(N3CCN(c4ccc(OC[C@@H]5CO[C@@](CN6CCNCC6)(c6ccc(Cl)cc6Cl)O5)cc4)CC3)cc2)c1=O (stereo partly specified)	608 nM	
			Not Active	CCC(C)n1ncn(-c2ccc(N3CCN(c4ccc(OC[C@@H]5CO[C@@](CN(C)C)(c6ccc(Cl)cc6Cl)O5)cc4)CC3)cc2)c1=O (stereo partly specified)	1400 nM	
16%				CCC(C)n1ncn(-c2ccc(N3CCN(c4ccc(OC[C@@H]5CO[C@@](CN6CCOCC6)(c6ccc(Cl)cc6Cl)O5)cc4)CC3)cc2)c1=O (stereo partly specified)	1180 nM	
98%				CCC(C)n1ncn(-c2ccc(N3CCN(c4ccc(OC[C@@H]5CO[C@@](Cn6cnc(C)c6)(c6ccc(Cl)cc6Cl)O5)cc4)CC3)cc2)c1=O (stereo partly specified)	102 nM	
3%				CCC(C)n1ncn(-c2ccc(N3CCN(c4ccc(OC[C@@H]5CO[C@@](CBr)(c6ccc(Cl)cc6Cl)O5)cc4)CC3)cc2)c1=O (stereo partly specified)	569 nM	
18%				CCC(C)n1ncn(-c2ccc(N3CCN(c4ccc(OC[C@@H]5CO[C@@](CN6CCN(C)CC6)(c6ccc(Cl)cc6Cl)O5)cc4)CC3)cc2)c1=O (stereo partly specified)	396 nM	
71%				CCC(C)n1ncn(-c2ccc(N3CCN(c4ccc(OC[C@@H]5CO[C@@](Cn6ccnc6C)(c6ccc(Cl)cc6Cl)O5)cc4)CC3)cc2)c1=O (stereo partly specified)	173 nM	

The remaining lines, values behind:

SMILES	inhibition at 1 h, 1 µM (CYP3A4)	Activity [2]	Activity [4]	inhibition (INH) (Cytochrome P450 3A4)	IC50 (HUVEC [1])	inhibition at 5 µM (HUVEC [3])
CCC(C)n1ncn(-c2ccc(N3CCN(c4ccc(OC[C@@H]5CO[C@@](Cn6nnnc6-c6ccccc6)(c6ccc(Cl)cc6Cl)O5)cc4)CC3)cc2)c1=O (stereo partly specified)	18%				119 nM	
CCC(C)n1ncn(-c2ccc(N3CCN(c4ccc(OCC5COC(Cn6cncn6)(c6ccc(Cl)cc6Cl)O5)cc4)CC3)cc2)c1=O (stereo unspecified) [ITRACONAZOLE]	84%	Active				45%
CCC(C)n1ncn(-c2ccc(N3CCN(c4ccc(OC[C@@H]5CO[C@@](Cn6ncnn6)(c6ccc(Cl)cc6Cl)O5)cc4)CC3)cc2)c1=O (stereo partly specified)	17%				124 nM	
CCC(C)n1ncn(-c2ccc(N3CCN(c4ccc(OC[C@@H]5CO[C@@](Cn6ccnc6-c6ccccc6)(c6ccc(Cl)cc6Cl)O5)cc4)CC3)cc2)c1=O (stereo partly specified)	23%		Active		136 nM	
CCC(C)n1ncn(-c2ccc(N3CCN(c4ccc(OC[C@@H]5CO[C@@](Cn6cc(C(F)(F)F)nc6C)(c6ccc(Cl)cc6Cl)O5)cc4)CC3)cc2)c1=O (stereo partly specified)				Not Active	441 nM	
CCC(C)n1ncn(-c2ccc(N3CCN(c4ccc(OC[C@@H]5CO[C@@](Cn6cc(C)nc6C)(c6ccc(Cl)cc6Cl)O5)cc4)CC3)cc2)c1=O (stereo partly specified)	38%				492 nM	
CCC(C)n1ncn(-c2ccc(N3CCN(c4ccc(OC[C@@H]5CO[C@@](Cn6ccnc6C(C)C)(c6ccc(Cl)cc6Cl)O5)cc4)CC3)cc2)c1=O (stereo partly specified)	6%	Active			84 nM	
CCC(C)n1ncn(-c2ccc(N3CCN(c4ccc(OC[C@@H]5CO[C@@](Cc6ccccc6)(c6ccc(Cl)cc6Cl)O5)cc4)CC3)cc2)c1=O (stereo partly specified)				Not Active	513 nM	
CCC(C)n1ncn(-c2ccc(N3CCN(c4ccc(OC[C@@H]5CO[C@@](Cn6cnc(C(F)(F)F)n6)(c6ccc(Cl)cc6Cl)O5)cc4)CC3)cc2)c1=O (stereo partly specified)		Active		Not Active	270 nM	
CCC(C)n1ncn(-c2ccc(N3CCN(c4ccc(OC[C@@H]5CO[C@@](Cn6c(C)cnc6C)(c6ccc(Cl)cc6Cl)O5)cc4)CC3)cc2)c1=O (stereo partly specified)	23%				765 nM	
CCC(C)n1ncn(-c2ccc(N3CCN(c4ccc(OC[C@@H]5CO[C@@](Cn6cccn6)(c6ccc(Cl)cc6Cl)O5)cc4)CC3)cc2)c1=O (stereo partly specified)				Not Active	307 nM	
CCC(C)n1ncn(-c2ccc(N3CCN(c4ccc(OC[C@@H]5CO[C@@](Cn6nc(C)nc6C)(c6ccc(Cl)cc6Cl)O5)cc4)CC3)cc2)c1=O (stereo partly specified)	27%				221 nM	
CCC(C)n1ncn(-c2ccc(N3CCN(c4ccc(OC[C@@H]5CO[C@@](Cn6ccnc6)(c6ccc(Cl)cc6Cl)O5)cc4)CC3)cc2)c1=O (stereo partly specified)	99%				85 nM	
CCc1nccn1C[C@@]1(c2ccc(Cl)cc2Cl)OC[C@@H](COc2ccc(N3CCN(c4ccc(-n5cnn(C(C)CC)c5=O)cc4)CC3)cc2)O1 (stereo partly specified)	7%				224 nM	
CCC(C)n1ncn(-c2ccc(N3CCN(c4ccc(OC[C@@H]5COC(c6ccc(Cl)cc6Cl)O5)cc4)CC3)cc2)c1=O (mixture of isomers)				Not Active	328 nM	
